Experimental data of several laboratories.
Each line is one published result; the experiments were not run side by side.
Target: 3-phosphoinositide-dependent protein kinase 1 (PDPK1, Homo sapiens, UniProt O15530)
Residues used in one study (O15530 1-556): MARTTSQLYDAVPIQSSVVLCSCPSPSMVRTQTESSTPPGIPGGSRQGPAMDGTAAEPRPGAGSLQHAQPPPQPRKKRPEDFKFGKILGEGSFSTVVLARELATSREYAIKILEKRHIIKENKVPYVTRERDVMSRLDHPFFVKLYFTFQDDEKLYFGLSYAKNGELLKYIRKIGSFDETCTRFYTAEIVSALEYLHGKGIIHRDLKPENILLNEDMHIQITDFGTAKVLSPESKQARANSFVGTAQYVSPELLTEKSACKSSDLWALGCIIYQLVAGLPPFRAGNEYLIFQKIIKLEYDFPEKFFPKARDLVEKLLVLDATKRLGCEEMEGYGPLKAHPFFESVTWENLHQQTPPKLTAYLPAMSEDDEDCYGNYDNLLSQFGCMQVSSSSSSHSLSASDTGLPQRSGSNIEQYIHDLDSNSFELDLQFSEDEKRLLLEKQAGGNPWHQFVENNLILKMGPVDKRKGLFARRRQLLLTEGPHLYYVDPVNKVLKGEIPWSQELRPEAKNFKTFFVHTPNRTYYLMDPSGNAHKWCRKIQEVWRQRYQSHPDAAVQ

SMILES | test | conditions | remaining binding
CN(C)c1ncc(F)c(-c2cnn3ncccc23)n1 | binding | 1 µM | 99%
Cc1ccc(NC(=O)c2ccc(CN3CCN(C)CC3)cc2)cc1Nc1nccc(-c2cccnc2)n1 | cell-free assay, competition with immobilised ligand | 10 µM | 100%
O=C(NC[C@@H]1[C@H]2CN(C(=O)OCc3cc(C(F)(F)F)cc(C(F)(F)F)c3)C[C@@H]12)c1ccc2[nH]nnc2c1 | cell-free assay, competition with immobilised ligand | 1 µM | 96%
N#Cc1ccccc1CSc1nnc2c(n1)[nH]c1ccccc12 | binding, competition with immobilised ligand | 10 µM | 91%
COc1ccc2c(c1)O[C@H](c1ccc(OC)c(OC)c1)C[C@@H]2NC(=O)C1(c2ccc3c(c2)OC(F)(F)O3)CC1 | cell-free assay, competition with immobilised ligand | 1 µM | 100%
Cc1cnc(Nc2ccc(C(=O)N3CCC(N4CCCC4)CC3)cc2)nc1-c1cc2ccccc2s1 | binding, competition with immobilised ligand | 1 µM | 72%
N[C@@H]1CCN(c2nccc(-c3cnn4ncccc34)n2)C1 | binding | 1 µM | 96%
CC(C)(C)c1ccc(-c2nc(CBr)nn2-c2cccc(O)c2)cc1 | cell-free assay, competition with immobilised ligand | 10 µM | 89%
O=C(Nc1c[nH]nc1C(=O)NC1CCNCC1)c1cc(F)cc(F)c1 | binding, competition with immobilised ligand | 1 µM | 90%
CNC(=O)[C@@H]1CC[C@@H](n2c(-c3ccc4cnccc4c3)nc3ccc(C(=O)NCc4cccc(C(N)=O)c4)cc32)C1 | binding, competition with immobilised ligand | 1 µM | 51%
CN(CCCC(F)(F)F)c1nccc(-c2cnn3ncccc23)n1 | binding | 1 µM | 100%
CS(=O)(=O)NCC[C@H](NC(=O)c1cncc2c1cnn2-c1ccc(F)cc1)c1ccnc(S(C)(=O)=O)c1 | cell-free assay, competition with immobilised ligand | 1 µM | 100%
C[C@@H]1CN(c2ccc3ncc(-c4ccc5[nH]nc(C6CC6)c5c4)n3n2)C[C@H](C)O1 | binding, competition with immobilised ligand | 0.5 µM | 100%
CCN(CC)Cc1cc(Nc2ccnc3cc(Cl)ccc23)ccc1O | cell-free assay, competition with immobilised ligand | 10 µM | 93%
CN(C)C(=O)Cn1cc(-c2nc([C@@](C)(c3ccc(-c4cnc(N)nc4)cc3)C3CC3)no2)cn1 | cell-free assay, competition with immobilised ligand | 1 µM | 99%
FC(F)(F)Oc1cccc(-c2cnc3ccc(-c4ccncc4)nn23)c1 | cell-free assay, competition with immobilised ligand | 5 µM | 90%
c1cnn2ncc(-c3ccnc(N4CCC45COC5)n3)c2c1 | binding | 1 µM | 98%

SMILES | test | conditions | remaining binding
O=C(NCCCN1CCOCC1)c1ccc(Nc2nccc(-c3cc4ccccc4s3)n2)cc1 | binding, competition with immobilised ligand | 1 µM | 99%
NS(=O)(=O)c1cc(NC(=O)C2(c3ccccc3Cl)CC2)ccc1Oc1cccc(Cl)c1 | cell-free assay, competition with immobilised ligand | 1 µM | 85%
Cc1c(-c2ccccc2)oc2c(C(=O)OCCN3CCCCC3)cccc2c1=O | cell-free assay, competition with immobilised ligand | 10 µM | 100%
CN(C)c1nccc(-c2cnn3ncccc23)n1 | binding | 1 µM | 100%
CS(=O)(=O)CCNCc1ccc(-c2ccc3ncnc(Nc4ccc(OCc5cccc(F)c5)c(Cl)c4)c3c2)o1 | cell-free assay, competition with immobilised ligand | 10 µM | 100%
C[C@H](c1ccc(F)cc1)N(Cc1cccc(C(=O)O)c1)C(=O)c1cnc2ccccc2c1 | cell-free assay, competition with immobilised ligand | 1 µM | 100%
COc1ncc2cc3ccccc3nc2c1C#N | cell-free assay, competition with immobilised ligand | 5 µM | 88%
CCN(CC)CCNC(=O)c1c(C)[nH]c(/C=C2\C(=O)Nc3ccc(F)cc32)c1C | cell-free assay, competition with immobilised ligand | 0.1 µM | 100%
CNC(=O)Nc1ccc2c(c1)CC[C@@]21OC(=O)N(CC(=O)N(Cc2ccc(F)cc2)[C@@H](C)C(F)(F)F)C1=O | cell-free assay, competition with immobilised ligand | 1 µM | 88%
CN1CC[C@H](c2c(O)cc(O)c3c(=O)cc(-c4ccccc4Cl)oc23)[C@H](O)C1 | cell-free assay, competition with immobilised ligand | 10 µM | 100%
O=C(Nc1cccnn1)N1CC(C/C=C/c2cncc(Oc3ccc(C(F)(F)F)cn3)n2)C1 | cell-free assay, competition with immobilised ligand | 1 µM | 97%
CNC(=O)c1cc(Oc2ccc(NC(=O)Nc3ccc(Cl)c(C(F)(F)F)c3)cc2)ccn1 | cell-free assay, competition with immobilised ligand | 10 µM | 85%
C[C@@H]1CCN(c2nccc(-c3cnn4ncccc34)n2)C1 | binding | 1 µM | 89%
O=C(c1ccc(Nc2ncc(Cl)c(-c3cc4ccccc4s3)n2)cc1)N1CCC(N2CCCC2)CC1 | binding, competition with immobilised ligand | 1 µM | 78%
CCN1CCN(Cc2ccc(C(=O)Nc3ccc(C)c(Oc4ccc5c(c4)CC(=O)N5)c3)cc2C(F)(F)F)CC1 | binding, competition with immobilised ligand | 1 µM | 100%
Cc1nc(Nc2ncc(C(=O)Nc3c(C)cccc3Cl)s2)cc(N2CCN(CCO)CC2)n1 | cell-free assay, competition with immobilised ligand | 10 µM | 100%
C[C@@H](c1ccc(-n2cnc3c(N)ncnc32)cc1)N1CCc2nn(C)c(Cc3ccccc3)c2C1=O | binding, competition with immobilised ligand | 0.1 µM | 100%
